Converted amounts (≈) assume the structure as drawn.
Key:
[1] = test system: Mycobacterium tuberculosis; assay: Antimicrobial activity against Mycobacterium tuberculosis H37Rv after 7 days by MABA; type: functional; conditions: 168 h
Method in brief: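 Strain H37Rv or clinical isolates grown to late log phase in 7H9-ADC-TG, washed, resuspended in PBS, filtered (8 µm) and frozen. On day 7 Tween 80 and alamar blue added, read 16–24 h later (ex 530/em 590). MIC = lowest concentration giving ≥90% fluorescence reduction versus bacterium-only controls.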

Vero = assay: Cytotoxicity against African green monkey Vero cells assessed as reduction in cell viability after 48 hrs by MTT assay; type: cell-based; conditions: Chlorocebus sabaeus
Method in brief: (§1)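 Vero or HepG2 cells in RPMI1640 with 10% FBS at 37 °C, 5% CO2, seeded at 4×10^5 cells/mL. Threefold dilutions at 64–0.26 µg/mL final for 48 h. Cells then washed with HBSS, MTT added for 4 h, absorbance read at 492 nm. IC50 taken relative to untreated control.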

[2] = Metabolic stability in CD-1 mouse liver microsomes assessed as parent compound remaining at 1 uM measured after 30 mins in presence of NADPH by LC-MS/MS analysis; type: ADME, Microsome; conditions: read-out: Stability
Method in brief: (§2)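 Male CD-1 mouse or pooled human liver microsomes (1 mg/mL protein), compound at 1 µM, 37 °C. Reaction started with 1 mM NADPH and quenched with cold ACN/MeOH containing internal standard. Parent remaining measured by LC-MS/MS; the 30-min value is normalised to time zero.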

[3] = Metabolic stability in human liver microsomes assessed as parent compound remaining at 1 uM measured after 30 mins in presence of NADPH by LC-MS/MS analysis; type: ADME, Microsome; conditions: read-out: Stability; method in brief: as §2
[4] = test system: Mycobacterium tuberculosis; assay: Antimicrobial activity against Mycobacterium tuberculosis H37Rv infected in BALB/C mouse assessed as bacterial burden in mouse lung at 25 mg/kg, po administered via gavage treated 5 times per week for 3 weeks starting from day 10 post infection (reference value: 7.102 +/- 0.152 log10CFU); type: functional
[5] = Selectivity index, ratio of IC50 for human HepG2 cells to MIC=>90 for Mycobacterium tuberculosis H37Rv; type: toxicity; conditions: read-out: Selectivity Index
HepG2 = assay: Cytotoxicity against human HepG2 cells assessed as reduction in cell viability after 48 hrs by MTT assay; type: cell-based; conditions: HepG2, 48 h; method in brief: as §1
[6] = Inhibition of Mycobacterium tuberculosis DprE1 expressed in Escherichia coli BL21(DE3) by fluorescence based assay
Method in brief: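 Buffer: 50 mM Hepes pH 7.5, 100 mM NaCl, 1.5% DMSO, 100 µM Tween-20, 2 µM FAD, 50 µM resazurin. DprE1 (1 µM) with 1 mM FPR at 30 °C across inhibitor concentrations. Resorufin formation followed by fluorescence (ex 530/em 595 nm).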

[7] = Half life in CD-1 mouse hepatocytes assessed per million cells at 1 uM incubated up to 120 mins by LC-MS/MS analysis; type: ADME, cell-based, Hepatocyte
Method in brief: (§3)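 Pooled male CD-1 mouse or pooled human hepatocytes at 1 million cells/mL final, compound at 1 µM. Incubated at 37 °C in a CO2 incubator with shaking (~100 rpm). Samples taken at 0, 15, 30, 60, 90 and 120 min and quenched with cold ACN/MeOH containing internal standard. Parent compound remaining measured by LC-MS/MS.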

[8] = Intrinsic clearance in human hepatocytes assessed per million cells at 1 uM incubated up to 120 mins by LC-MS/MS analysis; type: ADME, cell-based, Hepatocyte; conditions: read-out: CLH; method in brief: as §3
[9] = Intrinsic clearance in CD-1 mouse hepatocytes assessed per million cells at 1 uM incubated up to 120 mins by LC-MS/MS analysis; type: ADME, cell-based, Hepatocyte; conditions: read-out: CLH; method in brief: as §3
[10] = Half life in human hepatocytes assessed per million cells at 1 uM incubated up to 120 mins by LC-MS/MS analysis; type: ADME, cell-based, Hepatocyte; method in brief: as §3

**Q.** With `O=c1nc(N2CCN(CC3CCCCC3)CC2)oc2c([N+](=O)[O-])cc(C(F)(F)F)cc12` as the compound, how does the MIC90 [1] read?
**A.** 0.159 µg/mL (≈ 0.361 µM)

**Q.** What about the IC50 (Vero) of the same compound?
**A.** 52.1 µg/mL (≈ 118 µM)

**Q.** With `COc1ccc(CN(C)c2cc(=O)c3cc(C(F)(F)F)cc([N+](=O)[O-])c3s2)cc1OC` as the compound, how does the MIC90 [1] read?
**A.** < 0.016 µg/mL

**Q.** What about the IC50 (Vero) of the same compound?
**A.** > 64 µg/mL

**Q.** Which MIC90 [1] does the source give for `COc1ccc(CNc2nc(=O)c3cc(C(F)(F)F)cc([N+](=O)[O-])c3o2)cc1OC` here?
**A.** 0.226 µg/mL (≈ 0.531 µM)

**Q.** And the IC50 (Vero)?
**A.** 29.2 µg/mL (≈ 68.7 µM)

**Q.** Which MIC90 [1] does the source give for `O=c1nc(Nc2ccccc2)oc2c([N+](=O)[O-])cc(C(F)(F)F)cc12` here?
**A.** 30.6 µg/mL (≈ 87.3 µM)

**Q.** And the IC50 (Vero)?
**A.** 37.9 µg/mL (≈ 108 µM)

**Q.** Which MIC90 [1] does the source give for `CC1CN(c2cc(=O)c3cc(C(F)(F)F)cc([N+](=O)[O-])c3s2)CCN1Cc1ccccc1` (stereo not given) here?
**A.** < 0.016 µg/mL

**Q.** And the remaining at 0.5 h, 1 µM [2]?
**A.** 54.5%

**Q.** And the remaining at 0.5 h, 1 µM [3]?
**A.** 76.7%

**Q.** And the IC50 (Vero)?
**A.** > 64 µg/mL

**Q.** For `CO[C@H]1/C=C/O[C@@]2(C)Oc3c(C)c(O)c4c(O)c(c(/C=N/N5CCN(C)CC5)c(O)c4c3C2=O)NC(=O)/C(C)=C\C=C\[C@H](C)[C@H](O)[C@@H](C)[C@@H](O)[C@@H](C)[C@H](OC(C)=O)[C@@H]1C` [RIFAMPIN], which MIC90 [1] is on record?
**A.** 0.096 µg/mL (≈ 0.117 µM)

**Q.** For `O=c1cc(N2CCN(c3nccs3)CC2)sc2c([N+](=O)[O-])cc(C(F)(F)F)cc12`, which MIC90 [1] is on record?
**A.** 0.054 µg/mL (≈ 0.122 µM)

**Q.** And the IC50 (Vero)?
**A.** > 64 µg/mL

**Q.** Which results are given for `CN(Cc1ccccc1)c1cc(=O)c2cc(C(F)(F)F)cc([N+](=O)[O-])c2s1`?
**A.** MIC90 [1]: < 0.016 µg/mL; remaining at 0.5 h, 1 µM [2]: 13%; remaining at 0.5 h, 1 µM [3]: 11.6%; IC50 (Vero): > 64 µg/mL

**Q.** For `NNC(=O)c1ccncc1` [ISONIAZID], which MIC90 [1] is on record?
**A.** 0.035 µg/mL (≈ 0.255 µM)

**Q.** And the Activity [4]?
**A.** 1.929 log10CFU

**Q.** Which MIC90 [1] does the source give for `O=c1nc(N2CCN(c3nccs3)CC2)oc2c([N+](=O)[O-])cc(C(F)(F)F)cc12` here?
**A.** 4 µg/mL (≈ 9.36 µM)

**Q.** With `O=c1cc(NC2CCCCC2)sc2c([N+](=O)[O-])cc(C(F)(F)F)cc12` as the compound, how does the MIC90 [1] read?
**A.** 1.53 µg/mL (≈ 4.1 µM)

**Q.** And the IC50 (Vero)?
**A.** > 64 µg/mL

**Q.** For `O=c1nc(NCc2ccc3c(c2)OCCO3)oc2c([N+](=O)[O-])cc(C(F)(F)F)cc12`, which MIC90 [1] is on record?
**A.** 0.03 µg/mL (≈ 0.0709 µM)

**Q.** What about the IC50 (Vero) of the same compound?
**A.** 25.3 µg/mL (≈ 59.7 µM)

**Q.** With `CC1COC2(CCN(c3cc(=O)c4cc(C(F)(F)F)cc([N+](=O)[O-])c4o3)CC2)O1` (stereo not given) as the compound, how does the MIC90 [1] read?
**A.** < 0.016 µg/mL

**Q.** What about the IC50 (Vero) of the same compound?
**A.** 18.9 µg/mL (≈ 45.5 µM)

**Q.** Which MIC90 [1] does the source give for `COc1ccc(CN(C)c2nc(=O)c3cc(C(F)(F)F)cc([N+](=O)[O-])c3o2)cc1OC` here?
**A.** 0.057 µg/mL (≈ 0.13 µM)

**Q.** And the IC50 (Vero)?
**A.** 9.46 µg/mL (≈ 21.5 µM)

**Q.** Which results are given for `CN(Cc1ccccc1)c1nc(=O)c2cc(C(F)(F)F)cc([N+](=O)[O-])c2o1`?
**A.** MIC90 [1]: 0.031 µg/mL (≈ 0.0817 µM); IC50 (Vero): 3.84 µg/mL (≈ 10.1 µM)

**Q.** Which MIC90 [1] does the source give for `O=C1CN(c2nc(=O)c3cc(C(F)(F)F)cc([N+](=O)[O-])c3o2)CCN1CC1CCCCC1` here?
**A.** 6.28 µg/mL (≈ 13.8 µM)

**Q.** What about the IC50 (Vero) of the same compound?
**A.** 25.4 µg/mL (≈ 55.9 µM)

**Q.** Which MIC90 [1] does the source give for `O=c1nc(NCC2CCCCC2)oc2c([N+](=O)[O-])cc(C(F)(F)F)cc12` here?
**A.** 0.05 µg/mL (≈ 0.135 µM)

**Q.** What about the IC50 (Vero) of the same compound?
**A.** 29.7 µg/mL (≈ 80.1 µM)

**Q.** With `O=c1cc(NCc2cccc(F)c2)sc2c([N+](=O)[O-])cc(C(F)(F)F)cc12` as the compound, how does the MIC90 [1] read?
**A.** 0.118 µg/mL (≈ 0.296 µM)

**Q.** What about the IC50 (Vero) of the same compound?
**A.** > 64 µg/mL

**Q.** With `O=c1cc(N2CCN(Cc3ccccc3)CC2)sc2c([N+](=O)[O-])cc(C(F)(F)F)cc12` as the compound, how does the MIC90 [1] read?
**A.** 0.03 µg/mL (≈ 0.0667 µM)

**Q.** And the remaining at 0.5 h, 1 µM [2]?
**A.** 60.5%

**Q.** And the selectivity ratio [5]?
**A.** > 2130

**Q.** And the IC50 (HepG2)?
**A.** > 64 µg/mL

**Q.** And the IC50 [6]?
**A.** 1330 nM

**Q.** And the remaining at 0.5 h, 1 µM [3]?
**A.** 87.6%

**Q.** And the IC50 (Vero)?
**A.** > 64 µg/mL

**Q.** What does the source list for `O=c1nc(NCc2ccc(F)cc2)oc2c([N+](=O)[O-])cc(C(F)(F)F)cc12`?
**A.** MIC90 [1]: 7.22 µg/mL (≈ 18.8 µM); IC50 (Vero): > 64 µg/mL

**Q.** What does the source list for `O=c1nc(N2CCN(CC3CCCCC3)CC2)sc2c([N+](=O)[O-])cc(C(F)(F)F)cc12` [MACOZINONE]?
**A.** MIC90 [1]: < 0.016 µg/mL; half-life at 1 µM [7]: 165 min; remaining at 0.5 h, 1 µM [2]: 63.9%; hepatocyte CLint at 1 µM [8]: 14.5 µL/min/1e6 cells; hepatocyte CLint at 1 µM [9]: 4.2 µL/min/1e6 cells; selectivity ratio [5]: > 1190; IC50 (HepG2): 19 µg/mL (≈ 41.6 µM); half-life at 1 µM [10]: 47.8 min; IC50 [6]: 200 nM; remaining at 0.5 h, 1 µM [3]: 58.7%; IC50 (Vero): > 64 µg/mL

**Q.** What does the source list for `CN(Cc1ccc2c(c1)OCCO2)c1nc(=O)c2cc(C(F)(F)F)cc([N+](=O)[O-])c2o1`?
**A.** MIC90 [1]: < 0.016 µg/mL; IC50 (Vero): 9.27 µg/mL (≈ 21.2 µM)
